Most compounds without a hit are left out; they make up all but 2.3% or so of the library.
HTRA1 inh – inhibitors of human serine peptidase HTRA1 | recombinant HTRA1, FP-rhodamine activity-based probe, fluorescence polarization | AID 504803 | Q92743 | inhibition, % at 5.96 µM | hit rate 0.5% among 340,000; in the data active = inhibition above about 36%
pPAFAH inh – pPAFAH (human) enzyme inhibition; Q13093; recombinant pPAFAH, FP-rhodamine probe fluorescence polarization; inhibition, % at 3.39 µM; hit rate 1.5% among 330,000; AID 463082;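 active = inhibition above the mean inhibition across the screen plus 3 SD, cut at about 25% in these data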;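 note: inhibitors block binding of the rhodamine activity-based probe so polarization drops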
mABHD4 FP – inhibitors of mouse ABHD4; Q8VD66; purified mABHD4, FP-Rh probe fluorescence polarization; inhibition, % at 8.92 µM; hit rate 0.54% among 370,000;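 active = inhibition exceeding the mean over every tested compound plus 3 SD, cut at about 30% in these data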
Target sequence (Q8VD66 whole entry, looked up): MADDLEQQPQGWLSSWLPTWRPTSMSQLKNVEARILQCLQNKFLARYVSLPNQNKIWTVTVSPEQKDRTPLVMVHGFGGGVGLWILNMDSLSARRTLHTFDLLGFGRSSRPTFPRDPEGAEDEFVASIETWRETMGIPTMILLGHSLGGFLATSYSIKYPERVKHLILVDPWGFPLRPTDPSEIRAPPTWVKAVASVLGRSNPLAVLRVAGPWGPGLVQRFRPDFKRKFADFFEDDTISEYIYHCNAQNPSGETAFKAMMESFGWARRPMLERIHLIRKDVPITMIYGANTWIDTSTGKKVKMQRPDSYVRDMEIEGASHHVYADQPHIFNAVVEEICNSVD
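system = mouse ABHD4 enzyme, wild type | medium = HEPES pH 7.0, NaCl, Pluronic buffer | also added = FP-Rh probe | incubation = Enzyme–compound pre-incubation 45 min, then probe 60 min, both 25 °C | technique = fluorescence polarization, excitation 525 nm, emission 598 nm, BODIPY TMR filters | controls = S159A mutant high control, sample median low control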
SIAE inh – human SIAE inhibition, primary screen. inhibition, % at 9.66 µM. Q9HAT2. AID 1053197. SIAE FP-Rh probe binding, fluorescence polarization. hit rate 0.69% among 370,000;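 active = inhibition above a cutoff: mean of compounds within the control limits plus 3 SD of those, cut at about 17% in these data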
TCR CD3 inh – blocks the human TCR-CD3 interaction; TAMRA-labeled TCR probe fluorescence, biochemical; inhibition, % at 9.4 µM; hit rate 0.37% among 360,000; in the data active = inhibition above about 19%;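 note: recombinant mutant TCR 2C K166C tagged with TAMRA read by polarization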
Large screens that a line does not name were inactive.

CCCN1C(=O)c2[nH]nc(-c3ccccc3)c2C1c1ccc(F)cc1 (stereo not drawn)	none (no result: HTRA1 inh, pPAFAH inh)
Cc1ccc(C(=O)NCC(=O)OCC(=O)Nc2cc(S(=O)(=O)N3CCOCC3)ccc2C)cc1	none
O=C(N/N=C/c1ccc([N+](=O)[O-])o1)c1ccccc1NS(=O)(=O)c1cccs1	pPAFAH inh 34
CC(C)(C)c1ccc(S(=O)(=O)N2CCCC(C(=O)NCCN3CCC(Cc4ccccc4)CC3)C2)cc1 (stereo not drawn)	none (no result: HTRA1 inh, pPAFAH inh, TCR CD3 inh)
Cc1ccc(S(=O)(=O)c2nc(S(=O)(=O)c3ccc(C)cc3)c(N3CCN(CCO)CC3)s2)cc1	pPAFAH inh 26
COc1cc(CNc2ccc3[nH]c(=O)[nH]c3c2)ccc1OCc1ccc(Cl)cc1	none
O=C(Nc1ccc(N2CCCC2)cc1)c1ccc2ccccc2c1	pPAFAH inh 33.6
COC(=O)CCC(=O)OC1(C)C(=O)C2=CN(CCc3ccccn3)C(c3ccc(OC)cc3)=CC2=C(Br)C1=O (stereo not drawn)	HTRA1 inh 37.5 (no result: mABHD4 FP, SIAE inh, TCR CD3 inh)
O=C1c2ccccc2C(=O)N1/N=C/c1ccc(O)c(O)c1O	HTRA1 inh 44 (no result: pPAFAH inh, mABHD4 FP, SIAE inh, TCR CD3 inh)
COc1ccccc1/C=C/C(=O)NCC(=O)N1CCC(N(C)C2CCCC2)CC1	none
CCN(CC)CCn1c(O)c(N=O)c2ccccc21	none
CC(C)(C)c1ccc(OCC(=O)NNC(=O)Nc2ccccc2)cc1	pPAFAH inh 30
O=C(O)c1ccc(Nc2nc3ccccc3nc2NS(=O)(=O)c2cccs2)cc1	none
CCn1ccnc1CN1CCC(CO)(CCOc2ccccc2)CC1	none
CC(=O)N(\C=C/C=C/C=C1\Sc2ccccc2C1=O)c1ccccc1	pPAFAH inh 30
O=C(CN(Cc1ccccc1)S(=O)(=O)c1ccc2c(c1)OCCO2)N/N=C/c1ccc(F)cc1	pPAFAH inh 33
CC1(C)C(=O)Nc2ccccc2N1C(=O)CSc1ncccn1	none
Cc1ccccc1CN1CCCCC(NC(=O)c2ccc(Br)cc2)C1=O (stereo not drawn)	none (no result: HTRA1 inh, pPAFAH inh, TCR CD3 inh)
C=CCn1c(SCC(=O)Nc2cc(C)on2)nnc1-c1ccccc1OC	none
COc1cccc(/C=N/NC(=O)c2[nH]c(C)c(C(=O)N/N=C/c3cccc(OC)c3O)c2C)c1O	pPAFAH inh 28
COc1ccc(OC)c(NC(=O)CN2CCC(C(=O)c3ccc(C)cc3)CC2)c1	pPAFAH inh 28.7
CCOc1ccccc1-c1c2cc(O)c(=O)cc-2oc2cc(O)c(O)cc12	HTRA1 inh 85.1 (no result: pPAFAH inh, mABHD4 FP, SIAE inh, TCR CD3 inh)
Cc1ccc(S(=O)(=O)NCc2ccccc2NS(=O)(=O)c2ccc(C)cc2)cc1	none (no result: HTRA1 inh, pPAFAH inh)
COC(=O)c1c(C)[nH]c(C)c1C(C)=O	none
O=C1N=C(N2C=CC(=C3C=CNC=C3)C=C2)/C(=C/N=NC(=O)c2ccccc2O)S1	pPAFAH inh 25.6
CC(C)(C)c1ccc(OCC(=O)NNC(=S)NC(=O)c2ccccc2[N+](=O)[O-])c(Br)c1	pPAFAH inh 29
O=C(CSc1nccc(=O)[nH]1)Nc1cccc(S(=O)(=O)N2CCOCC2)c1	pPAFAH inh 30
O=C(CN1c2cccc3cccc(c23)S1(=O)=O)NC1CCCCC1	pPAFAH inh 30
COc1ccc(S[C@]2(C(=O)N(C)C)CC(=O)N(c3ccc(Cl)cc3)[C@@H]2c2ccc(OC)cc2)cc1	none (no result: HTRA1 inh, pPAFAH inh, TCR CD3 inh)
CCN(CC)S(=O)(=O)c1cccc(C(=O)OCC(=O)NC(C)c2ccccc2)c1 (stereo not drawn)	pPAFAH inh 26.7
CSc1c(N(C)C)c(=O)c1=S	none (no result: HTRA1 inh, pPAFAH inh)
COc1ccc(S(=O)(=O)Nc2cccc(N(C)S(C)(=O)=O)c2)cc1C	none
COc1cc(-c2cc(-c3ccc(O)cc3)nc(N)c2C#N)ccc1O	none
COc1cc([N+](=O)[O-])c(OC)cc1Nc1ccccc1C(=O)O	none (no result: HTRA1 inh, pPAFAH inh)
CCOC(=O)C1(Cc2ccccc2)CCN(Cc2ccccc2OC)CC1	none (no result: HTRA1 inh, pPAFAH inh, TCR CD3 inh)
CC(NC(=O)COC(=O)c1ccc([N+](=O)[O-])s1)c1ccccc1 (stereo not drawn)	pPAFAH inh 24.9
CN1C(=O)C(C)(C)c2cc(S(=O)(=O)NCCc3ccc(Cl)cc3)ccc21	pPAFAH inh 29.8
O=C(Cn1nnc(-c2ccccc2)c1COc1ccc2ccccc2c1)NCC1CC1	none (no result: HTRA1 inh, pPAFAH inh)
CCOC(=O)c1c(NC(=O)Cc2ccccc2)sc2c1CC(C)(C)NC2(C)C	pPAFAH inh 32
COc1ccc(C(NC(=O)C(C)C)c2ccc3cccnc3c2O)cc1 (stereo not drawn)	none
COCc1nnc(NC(=O)CCCOc2ccccc2)s1	pPAFAH inh 34.4
CCC(=O)OC1(C)C(=O)C=C2C=C(CCCCNC(=O)OC(C)(C)C)OC=C2C1=O (stereo not drawn)	pPAFAH inh 30.1 (no result: HTRA1 inh, mABHD4 FP, SIAE inh, TCR CD3 inh)
